Source: ChEMBL document CHEMBL1828575, “Design, synthesis and antiproliferative activities of biarylolefins based on polyhydroxylated and carbohydrate scaffolds” (Eur J Med Chem, 2011)

Assays:
Format in all cases: functional
DU-145 = assay: Cytotoxicity against human DU145 cells assessed as cellular growth at 10 uM after 48 hrs by SRB assay
Method in brief: (§1)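 NCI60 single-dose screen of cells in RPMI 1640 with 5% FBS and 2 mM L-glutamine, preincubated 24 h at 37 °C, 5% CO₂. Cells were then exposed 48 h to compound added from DMSO stock. TCA-fixed, stained with 0.4% SRB in 1% acetic acid, dye solubilised in 10 mM Tris base and read at 515 nm. Growth is given as percent of untreated control.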

MDA-MB-231 [1] = assay: Cytotoxicity against human MDA-MB-231 cells assessed as cellular growth at 10 uM after 48 hrs by SRB assay
Method in brief: (§2)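 NCI-60 panel lines grown in RPMI 1640 with 5% FBS and 2 mM L-glutamine. Plated at 5000–40,000 cells/well and preincubated 24 h at 37 °C, 5% CO₂, with time-zero plates fixed in TCA. Compounds, dissolved in DMSO and diluted in medium, were applied for 48 h. Cells were TCA-fixed (10% final for adherent, 16% for suspension) and stained with 0.4% SRB in 1% acetic acid. Dye was solubilised in 10 mM Tris base and read at 515 nm; growth was expressed as a percentage of untreated control.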

COLO 205 [2] = assay: Cytotoxicity against human COLO205 cells assessed as cellular growth at 10 uM after 48 hrs by SRB assay; method in brief: as §1
K562 = assay: Cytotoxicity against human K562 cells assessed as cellular growth at 10 uM after 48 hrs by SRB assay; method in brief: as §1
SR = assay: Cytotoxicity against human SR cells assessed as cellular growth at 10 uM after 48 hrs by SRB assay; method in brief: as §2
HCT-116 = assay: Cytotoxicity against human HCT116 cells assessed as cellular growth at 10 uM after 48 hrs by SRB assay; method in brief: as §1
NCI-H226 = assay: Cytotoxicity against human NCI-H226 cells assessed as cellular growth at 10 uM after 48 hrs by SRB assay; method in brief: as §2
SF-539 = assay: Cytotoxicity against human SF539 cells assessed as cellular growth at 10 uM after 48 hrs by SRB assay; method in brief: as §2
MDA-MB-435 = assay: Cytotoxicity against human MDA-MB-435 cells assessed as cellular growth at 10 uM after 48 hrs by SRB assay; method in brief: as §2
SK-MEL-5 [3] = assay: Cytotoxicity against human SK-MEL-5 cells assessed as cellular growth at 10 uM after 48 hrs by SRB assay; method in brief: as §2
OVCAR-4 [4] = assay: Cytotoxicity against human OVCAR4 cells assessed as cellular growth at 10 uM after 48 hrs by SRB assay; method in brief: as §2
NCI/ADR-RES [5] = assay: Cytotoxicity against human NCI/ADR-RES cells assessed as cellular growth at 10 uM after 48 hrs by SRB assay; method in brief: as §2
SN12C = assay: Cytotoxicity against human SN12C cells assessed as cellular growth at 10 uM after 48 hrs by SRB assay; method in brief: as §2
TK-10 = assay: Cytotoxicity against human TK10 cells assessed as cellular growth at 10 uM after 48 hrs by SRB assay; method in brief: as §2
SNB-19 = assay: Antitumor activity against human SNB19 cells after 48 hrs by SRB assay; conditions: SNB-19, 48 h; for CC50: read-out: LC50 (the source's name)
Method in brief: (§3)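 NCI60 panel cells grown in RPMI 1640 with 5% FBS and 2 mM L-glutamine, plated at 5000–40,000 cells/well and preincubated 24 h at 37 °C, 5% CO₂. Compound was added from DMSO at five concentrations, 10-fold or 1/2 log dilutions, then incubated 48 h.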

Malme-3M = assay: Antitumor activity against human MALME-3M cells after 48 hrs by SRB assay
Method in brief: (§4)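 NCI60 panel in RPMI 1640 with 5% FBS and 2 mM L-glutamine. Cells were plated at 5000–40,000/well by doubling time, held 24 h, then time-zero plates were TCA-fixed. Five concentrations (10-fold or half-log dilutions of DMSO stocks) were applied for 48 h at 37 °C, 5% CO2. Cells were fixed with cold TCA (10% final adherent, 16% suspension) and stained with 0.4% SRB. Bound dye was dissolved in 10 mM Tris and read at 515 nm. GI50, TGI and LC50 were calculated per line.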

SK-MEL-5 [6] = assay: Antitumor activity against human SK-MEL-5 cells after 48 hrs by SRB assay; conditions: SK-MEL-5, 48 h; method in brief: as §3
NCI/ADR-RES [7] = assay: Antitumor activity against human NCI/ADR-RES cells after 48 hrs by SRB assay; method in brief: as §4
786-0 = assay: Antitumor activity against human 786-0 cells after 48 hrs by SRB assay; conditions: 786-0, 48 h; method in brief: as §4
MDA-MB-231 [8] = assay: Antitumor activity against human MDA-MB-231 cells after 48 hrs by SRB assay; conditions: MDA-MB-231, 48 h; for CC50: read-out: LC50 (the source's name); method in brief: as §4
[9] = Antitumor activity against human Hs 578T cells after 48 hrs by SRB assay; conditions: for CC50: read-out: LC50 (the source's name); method in brief: as §4
T47D = assay: Antitumor activity against human T47D cells after 48 hrs by SRB assay; method in brief: as §3
OVCAR-4 [10] = assay: Antitumor activity against human OVCAR4 cells after 48 hrs by SRB assay; conditions: OVCAR-4, 48 h; method in brief: as §4
COLO 205 [11] = assay: Antitumor activity against human COLO205 cells after 48 hrs by SRB assay; conditions: COLO 205, 48 h; method in brief: as §4
MOLT-4 = assay: Antitumor activity against human MOLT4 cells after 48 hrs by SRB assay; conditions: MOLT-4, 48 h; for CC50: read-out: pLC50 (the source's name) (converted); method in brief: as §4
SK-MEL-28 = assay: Antitumor activity against human SK-MEL-28 cells after 48 hrs by SRB assay; conditions: SK-MEL-28, 48 h; for CC50: read-out: pLC50 (the source's name) (converted); method in brief: as §3
[12] = read-out: LC50 (the source's name)
[13] = read-out: pLC50 (the source's name) (converted)

COc1ccc(/C(=C2/O[C@@H]([C@H]3COC(C)(C)O3)[C@H]3OC(C)(C)O[C@@H]23)c2cc(OC)c(OC)c(OC)c2)cc1O
Activity (DU-145): 34.8%
Activity (MDA-MB-231 [1]): 43.9%
Activity (COLO 205 [2]): 120.76%
Activity (K562): 24.28%
Activity (SR): 25.4%
Activity (HCT-116): 53.99%
Activity (NCI-H226): 107.94%
Activity (SF-539): 9.85%
Activity (MDA-MB-435): 44.7%
Activity (SK-MEL-5 [3]): 59.59%
Activity (OVCAR-4 [4]): 99.15%
Activity (NCI/ADR-RES [5]): 10.1%
Activity (SN12C): 57.72%
Activity (TK-10): 109.18%
GI50 (SNB-19): 4.28 µM
TGI (SNB-19): > 100 µM
CC50 (SNB-19): > 100 µM
GI50 (Malme-3M): 5.46 µM
LC50 (concentration killing 50% of cells present at time zero) (Malme-3M): > 100 µM
TGI (Malme-3M): > 100 µM
GI50 (SK-MEL-5 [6]): 2.69 µM
LC50 (SK-MEL-5 [6]): 49.3 µM
TGI (SK-MEL-5 [6]): 11.2 µM
GI50 (NCI/ADR-RES [7]): 2.52 µM
LC50 (NCI/ADR-RES [7]): > 100 µM
TGI (NCI/ADR-RES [7]): 6.91 µM
GI50 (786-0): 21.2 µM
LC50 (786-0): > 100 µM
TGI (786-0): 60.6 µM
GI50 (MDA-MB-231 [8]): 4.58 µM
TGI (MDA-MB-231 [8]): 30.7 µM
CC50 (MDA-MB-231 [8]): > 100 µM
GI50 [9]: 2.83 µM
TGI [9]: 7.88 µM
CC50 [9]: > 100 µM
GI50 (T47D; read-out: GI50): 2.51 µM
CC50 (T47D; [12]): > 100 µM
TGI (T47D; read-out: TGI): > 100 µM
GI50 (T47D; read-out: pGI50 (converted)): 25.1 µM
CC50 (T47D; [13]): > 100 µM
TGI (T47D; read-out: pTGI (converted)): > 100 µM
CC50 (OVCAR-4 [10]; [12]): > 100 µM
GI50 (OVCAR-4 [10]; read-out: pGI50 (converted)): 9.12 µM
CC50 (OVCAR-4 [10]; [13]): > 100 µM
TGI (OVCAR-4 [10]; read-out: pTGI (converted)): > 100 µM
CC50 (COLO 205 [11]; [12]): > 100 µM
TGI (COLO 205 [11]; read-out: TGI): > 100 µM
GI50 (COLO 205 [11]; read-out: pGI50 (converted)): 17.8 µM
CC50 (COLO 205 [11]; [13]): > 100 µM
TGI (COLO 205 [11]; read-out: pTGI (converted)): > 100 µM
LC50 (concentration killing 50% of cells) (MOLT-4): > 100 µM
GI50 (MOLT-4; read-out: GI50): 6.93 µM
TGI (MOLT-4; read-out: TGI): > 100 µM
GI50 (MOLT-4; read-out: pGI50 (converted)): 6.92 µM
CC50 (MOLT-4): > 100 µM
TGI (MOLT-4; read-out: pTGI): > 100 µM
LC50 (50% lethal concentration) (SK-MEL-28): > 100 µM
GI50 (SK-MEL-28; read-out: GI50): 5.45 µM
TGI (SK-MEL-28; read-out: TGI): > 100 µM
GI50 (SK-MEL-28; read-out: pGI50 (converted)): 5.5 µM
CC50 (SK-MEL-28): > 100 µM
TGI (SK-MEL-28; read-out: pTGI): > 100 µM

COc1ccc(/C(=C2\O[C@@H]([C@H]3COC(C)(C)O3)[C@H]3OC(C)(C)O[C@@H]23)c2cc(OC)c(OC)c(OC)c2)cc1O
Activity (DU-145): 45.59%
Activity (MDA-MB-231 [1]): 54.45%
Activity (COLO 205 [2]): 120.67%
Activity (K562): 10.18%
Activity (SR): -13.6%
Activity (HCT-116): 78.08%
Activity (NCI-H226): 112.98%
Activity (SF-539): 21.53%
Activity (MDA-MB-435): -10.2%
Activity (SK-MEL-5 [3]): 61.79%
Activity (OVCAR-4 [4]): 105.57%
Activity (NCI/ADR-RES [5]): -10.52%
Activity (SN12C): 84.5%
Activity (TK-10): 116.76%
GI50 (SNB-19): 2.49 µM
TGI (SNB-19): 6.08 µM
CC50 (SNB-19): > 100 µM
GI50 (Malme-3M): 2.07 µM
LC50 (concentration killing 50% of cells present at time zero) (Malme-3M): > 100 µM
TGI (Malme-3M): 5.59 µM
GI50 (SK-MEL-5 [6]): 4.07 µM
LC50 (SK-MEL-5 [6]): 51.4 µM
TGI (SK-MEL-5 [6]): 15.4 µM
GI50 (NCI/ADR-RES [7]): 4.26 µM
LC50 (NCI/ADR-RES [7]): > 100 µM
TGI (NCI/ADR-RES [7]): 22.3 µM
GI50 (786-0): 2.3 µM
LC50 (786-0): 8.6 µM
TGI (786-0): 4.47 µM
GI50 (MDA-MB-231 [8]): 6.28 µM
TGI (MDA-MB-231 [8]): 69.7 µM
CC50 (MDA-MB-231 [8]): > 100 µM
GI50 [9]: 4.44 µM
TGI [9]: 53.4 µM
CC50 [9]: > 100 µM
GI50 (T47D; read-out: GI50): 63.6 µM
CC50 (T47D; [12]): > 100 µM
TGI (T47D; read-out: TGI): > 100 µM
GI50 (T47D; read-out: pGI50 (converted)): 44.7 µM
CC50 (T47D; [13]): > 100 µM
TGI (T47D; read-out: pTGI (converted)): > 100 µM
GI50 (OVCAR-4 [10]; read-out: GI50): 37.5 µM
CC50 (OVCAR-4 [10]; [12]): > 100 µM
TGI (OVCAR-4 [10]; read-out: TGI): > 100 µM
GI50 (OVCAR-4 [10]; read-out: pGI50 (converted)): 37.2 µM
CC50 (OVCAR-4 [10]; [13]): > 100 µM
TGI (OVCAR-4 [10]; read-out: pTGI (converted)): > 100 µM
GI50 (COLO 205 [11]; read-out: GI50): 27.3 µM
CC50 (COLO 205 [11]; [12]): > 100 µM
TGI (COLO 205 [11]; read-out: TGI): 63.7 µM
GI50 (COLO 205 [11]; read-out: pGI50 (converted)): 27.5 µM
CC50 (COLO 205 [11]; [13]): > 100 µM
TGI (COLO 205 [11]; read-out: pTGI (converted)): 63.1 µM
LC50 (concentration killing 50% of cells) (MOLT-4): > 100 µM
GI50 (MOLT-4; read-out: GI50): 24.2 µM
TGI (MOLT-4; read-out: TGI): > 100 µM
GI50 (MOLT-4; read-out: pGI50 (converted)): 24 µM
CC50 (MOLT-4): > 100 µM
TGI (MOLT-4; read-out: pTGI): > 100 µM
LC50 (50% lethal concentration) (SK-MEL-28): > 100 µM
GI50 (SK-MEL-28; read-out: GI50): 10.6 µM
TGI (SK-MEL-28; read-out: TGI): > 100 µM
GI50 (SK-MEL-28; read-out: pGI50 (converted)): 10.5 µM
CC50 (SK-MEL-28): > 100 µM
TGI (SK-MEL-28; read-out: pTGI): > 100 µM
